M5 antag: blocks acetylcholine activation of human M5 receptor; P08912; CHO-hM5 cells, Fluo-8 calcium fluorescence, ACh EC80; inhibition, % at 3 µM; actives 0.59% (n = 360,000);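 active means inhibition above a per-plate cutoff, the mean of that plate's test compounds plus 3 SD, cut at about 27% in these data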
CHRM5 agonist: agonists of human muscarinic M5 receptor (CHRM5); actives 0.19% (n = 360,000); activation, % at 3 µM; CHO-K1 hM5 cells, Fluo-8 calcium fluorescence; 0% DMSO wells, 100% maximal acetylcholine response; P08912;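 active means activation above the run's mean over test compounds plus 3 SD, cut at about 23% in these data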;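 further: signal is peak over basal fluorescence ratio across the kinetic read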
M1 antag: antagonists of human M1 muscarinic receptor; inhibition, % at 3 µM; CHO-K1 hM1, Fluo-8 calcium fluorescence, ACh EC80 antagonist; P11229; actives 1.3% (n = 360,000);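 active means percent inhibition above its own plate's cutoff, namely the mean of that plate's compound wells plus 3 SD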;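 further: peak over basal fluorescence ratio during 140 s after agonist addition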
Target sequence (P11229 whole entry, looked up): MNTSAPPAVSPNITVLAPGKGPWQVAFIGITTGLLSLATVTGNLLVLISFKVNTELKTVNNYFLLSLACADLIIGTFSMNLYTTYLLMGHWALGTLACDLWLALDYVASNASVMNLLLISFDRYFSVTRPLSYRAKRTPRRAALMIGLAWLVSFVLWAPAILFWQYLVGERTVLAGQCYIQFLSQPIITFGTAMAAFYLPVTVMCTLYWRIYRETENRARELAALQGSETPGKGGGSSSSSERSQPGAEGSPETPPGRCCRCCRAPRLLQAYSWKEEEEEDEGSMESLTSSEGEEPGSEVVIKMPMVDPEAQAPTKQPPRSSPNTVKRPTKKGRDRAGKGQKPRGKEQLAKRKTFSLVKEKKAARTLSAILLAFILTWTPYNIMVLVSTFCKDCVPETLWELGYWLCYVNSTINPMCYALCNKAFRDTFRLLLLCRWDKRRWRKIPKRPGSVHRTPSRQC
M1 PAM: positive allosteric modulators of human M1 muscarinic receptor; CHO-K1 hM1, Fluo-8 calcium fluorescence, ACh EC20; 0% = ACh EC20, 100% = maximal ACh; activation, % at 3 µM; P11229; actives 0.088% (n = 360,000); in the data active means activation above about 19%, passing the limit was not always enough
M5 PAM: potentiates acetylcholine response at human M5 receptor | CHO-K1 hM5, Fluo-8 calcium, ACh EC20 PAM; 0% = ACh EC20, 100% = ACh EC100 | activation, % at 3 µM | actives 0.3% (n = 360,000) | AID 624038 | P08912;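 active means activation above the run cutoff, the mean activation of all test compounds plus 3 SD, cut at about 18% in these data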
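Probe or stimulus: acetylcholine, EC20 level; Assay system: human M5 receptor in CHO-K1 cells; Schedule: compound preincubation 140 s before EC20 acetylcholine addition; Technique: intracellular calcium via Fluo-8 fluorescence; Dosing: single-point, 3 µM nominal; Read-out basis: percent activation from peak-over-basal fluorescence ratio, scaled EC20-to-EC100 acetylcholine; Repeats: one well per compound, no replicates.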
M1 ag: activates human CHRM1 receptor; activation, % at 3 µM; actives 0.33% (n = 360,000); P11229; CHO-K1 hM1, Fluo-8 calcium fluorescence, agonist mode; 0% DMSO, 100% acetylcholine EC100;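 active means activation above the run's mean compound activation plus 3 SD, cut at about 16% in these data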;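 further: peak over basal fluorescence ratio within a 140 s kinetic read after compound addition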
Large screens that a line does not name were inactive; ! = not active in a repeat. In the library only some 2.2% were active in any assay of this set; here they are far more common.

O=C(c1ccc(Cl)cc1)C1CCCN(Cc2ccc3nonc3c2)C1 (stereo unspecified)	M1 antag 43
CCOC(=O)C(O)(c1ccc(NC(=S)NC(=O)c2ccc(Cl)cc2Cl)c(C)c1)C(F)(F)F (stereo unspecified)	M5 antag 37, M1 antag 49, M1 ag 22
CCOC(=O)[C@]12Cc3cc(C)ccc3[C@H]1N(C1CCCCC1)C(=O)c1cc(OC)ccc12	CHRM5 agonist 50 (no result: M1 antag, M1 PAM, M1 ag)
O=c1[nH]c2ccccc2n1C1CCN(Cc2ccc(-c3nc4ccccc4nc3-c3ccccc3)cc2)CC1	CHRM5 agonist 32 (no result: M1 antag, M1 PAM, M1 ag)
O=C1OC(c2ccc(Cl)cc2)=N/C1=C\N1CC2CC(C1)c1cccc(=O)n1C2 (stereo unspecified)	M5 PAM 22
COc1ccc(OCC#CCN2CCCCCC2)cc1	none
O=C(Oc1ccc([N+](=O)[O-])cc1)N1CCC(N2CCCCC2)CC1	M1 antag 85
CCC1CN1P1(=O)OCC(C)([N+](=O)[O-])CO1 (stereo unspecified)	none
O=C(c1ccc(Cl)cc1)C1CCCN(Cc2cccc3ncccc23)C1 (stereo unspecified)	M5 antag 34, M1 antag 51
COc1cc2c(cc1OC)C1C(=O)c3ccc4c(c3OC1CO2)CC(C(C)C)O4 (stereo unspecified)	none
Cc1cc(OCC(=O)N2CCC(C(=O)O)CC2)c2c3c(c(=O)oc2c1)CCC3	none
CCOC(=O)[C@@]1(C#N)[C@@H]2C=CC(C(N)=O)=CN2[C@@H](C(N)=O)[C@@H]1c1cccc(Cl)c1	M5 PAM 31
CN1CCN(CC(=O)Nc2ccc(Cl)cc2C(=O)c2ccccc2)CC1	none
CN1CCC2(CC1)N=C(c1ccc(F)cc1)C(=S)N2	M1 antag 26
OC(CN1CCC(c2c[nH]c3ccccc23)CC1)C(F)(F)F (stereo unspecified)	none
Cc1ccc2nc(-c3ccc(CN4CCC(n5c(=O)[nH]c6ccccc65)CC4)cc3)c(-c3ccccc3)nc2c1	CHRM5 agonist 27 (no result: M1 antag, M1 PAM, M1 ag)
c1ccc(C2NCCc3[nH]cnc32)cc1 (stereo unspecified)	none
O=C1C=CC(=O)C2C1C1(Cl)C(Cl)=C(Cl)C2(Cl)C1(Cl)Cl (stereo unspecified)	none
CCOC(=O)[C@]12Cc3ccccc3[C@H]1N(CCC(=O)OC)C(=O)c1ccccc12	none (no result: M1 antag, M1 PAM, M1 ag)
COc1ccc(CC[n+]2cc(/N=C(\C)[O-])on2)cc1OC	none
O=C(OC1CCN(CCCl)CC1)C(c1ccccc1)c1ccccc1	M5 antag 64
C[C@@H]1CN([C@@H](C)CO)C(=O)CCCn2nncc2CO[C@@H]1CN(C)C(=O)Oc1cccc2ccccc12	none
COc1cccc(C(=O)C2CCCN(Cc3cnn(C(C)C)c3)C2)c1 (stereo unspecified)	none
CN1[C@H]2CC[C@@H]1C(C(=O)N1CCOCC1)=C(O)C2	none
O=C(c1ccc(Cl)cc1)C1CCCN(C2CCSCC2)C1 (stereo unspecified)	M5 antag 27, M1 antag 61
c1ccc2c(c1)[IH]c1ccccc1-2	none
COc1ccc(C(=O)C2CCCN(C3CSCCSC3)C2)cc1OC (stereo unspecified)	M1 antag 97
CCCn1cc(CN2CCCC(C(=O)c3cccc(OC)c3)C2)c(C)n1 (stereo unspecified)	none
C[N+]1(C)[C@@H]2CC(OC(=O)[C@H](CO)c3ccccc3)C[C@H]1[C@@H]1O[C@@H]12 (stereo partly specified)	M5 antag 98 (no result: M1 antag, M1 PAM, M1 ag)
N#CC(CCN1CCOCC1)(c1ccccc1)c1ccccc1	M5 antag 28, M1 antag 41
Cc1nn(Cc2ccccc2Cl)c(Cl)c1C(=O)O	M1 antag 36
Cc1ccc(C(C)C)c(OCC#CCN2CCCC2)c1	M5 antag 44, M1 antag 90
CCC(=O)C(CCN1CCOCC1)(c1ccccc1)c1ccccc1	none
O=C(c1ccc(C(F)(F)F)cc1)C1CCCN(Cc2ccncc2)C1 (stereo unspecified)	none
CCOC(=O)[C@]12Cc3cc(C)ccc3[C@H]1N(C(C)C)C(=O)c1ccccc12	M5 PAM 22 (no result: M1 antag, M1 PAM, M1 ag)
CCn1cc(CN2CCCC(C(=O)c3cccc(OC)c3)C2)c(C)n1 (stereo unspecified)	M1 antag 50
CN1C2CCC1C(C(=O)O)C(OC(=O)c1ccccc1)C2 (stereo unspecified)	none
Cc1cc(C)c(S(=O)(=O)N2Cc3ccccc3-n3nncc3C2)c(C)c1	none
Nc1cccc(SC2CC(=O)N(c3ccc(Cl)cc3C(=O)c3ccccc3)C2=O)c1 (stereo unspecified)	M5 antag 27
O=c1[nH]c(=S)n(Cc2ccc(F)cc2)c(O)c1/C=N/N1CCCCC1	M1 ag 27
CCCn1ncc(CN2CCCC(C(=O)c3cccc(OC)c3)C2)c1C (stereo unspecified)	M1 antag 94
COc1cccc(NC2=NCCCS2)c1	none
Oc1c(Br)cc(Br)cc1CN1CCN(Cc2ccccc2)CC1	none
CCN(CC)C(=O)c1ccc(NC(=O)COc2ccc(-c3nn(C)c(=O)c4ccccc34)cc2)cc1	none
O=C(NN=Cc1ccc(N(CCCl)CCCl)cc1)C(=O)c1c[nH]c2ccccc12	none
C[N+]1(C)C2CC(OC(=O)C(CO)c3ccccc3)CC1C1OC12 (stereo unspecified)	M5 antag 99 (no result: M1 antag, M1 PAM, M1 ag)
CCCC[n+]1cc(/N=C(\[O-])OC)on1	M5 PAM 36
C[N+]1(C)[C@@H]2CC[C@H]1CC(OC(=O)C(c1ccccc1)c1ccccc1)C2 (stereo partly specified)	M5 antag 99, M1 antag 101
CCc1ccc(-n2c(O)c(/C=N/N3CCCCC3c3cccnc3)c(=O)[nH]c2=O)cc1 (stereo unspecified)	M5 PAM 19
CC(NC(=O)N1CC1(C)C)c1ccccc1 (stereo unspecified)	none
CN1CCC(OC(=O)C2c3ccccc3Oc3ccccc32)CC1	M5 antag 99, M1 antag 99
CCN1CCN(Cc2cc(Br)cc(OC)c2O)CC1	M1 antag 56
O=[N+]([O-])/C=C/c1c(Cl)cccc1Cl	M5 antag 29
c1ccc(C(OCCN2CCNCC2)c2ccccc2)cc1	M1 antag 70
COCCCNP1(=O)OCC(C)([N+](=O)[O-])CO1 (stereo unspecified)	none
C=C1N2CCC(CC2)C1(O)c1ccc(C)c(C)c1 (stereo unspecified)	M5 antag 33, M1 antag 72
Cc1ccc(CN2C3CCCC2CC(NC(=O)Nc2cccc(F)c2)C3)cc1 (stereo unspecified)	M1 antag 38
